# Activity calls are given as the source filed them. No cut-off for these calls is given here.
# Assays:
# [1] = target: T1, Quinolone resistance protein NorA (Staphylococcus aureus) (UniProt P0A0J7); test: Inhibition of NorA in Staphylococcus aureus SA-1199B expressing GrlA A116E mutant assessed as reduction in EtBr efflux at 50 uM incubated for 5 mins by fluorescence based assay
# T1 sequence (whole entry): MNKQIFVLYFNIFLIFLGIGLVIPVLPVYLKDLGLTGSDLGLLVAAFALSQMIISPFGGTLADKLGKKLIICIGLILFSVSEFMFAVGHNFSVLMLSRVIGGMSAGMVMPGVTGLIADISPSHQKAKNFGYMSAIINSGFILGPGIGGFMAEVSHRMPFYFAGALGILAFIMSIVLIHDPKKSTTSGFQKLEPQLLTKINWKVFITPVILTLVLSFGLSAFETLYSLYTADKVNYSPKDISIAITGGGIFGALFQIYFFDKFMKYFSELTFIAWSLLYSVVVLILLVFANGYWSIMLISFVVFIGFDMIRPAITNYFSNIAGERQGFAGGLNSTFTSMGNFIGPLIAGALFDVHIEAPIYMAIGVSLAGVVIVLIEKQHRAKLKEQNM
# In short: (§1)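 Cells were grown overnight in cation-supplemented Mueller-Hinton broth at 35 °C and subcultured to OD600 0.7–0.8. They were loaded at OD600 0.8 with 25 µM EtBr plus 100 µM CCCP (final) for 20 min at room temperature. Cells were then resuspended in fresh broth with or without compound, 50 µM for the single-point screen or a concentration series for IC50. Fluorescence (ex 485/em 645 nm) was read for 5 min. Inhibition was calculated from the fluorescence decrease versus untreated cells. Biological triplicate, each run twice.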
# [2] = target: Quinolone resistance protein NorA (Staphylococcus aureus, UniProt P0A0J7, A116E); test: Inhibition of NorA in Staphylococcus aureus SA-1199B expressing GrlA A116E mutant assessed as reduction in EtBr efflux incubated for 5 mins by fluorescence based assay; in short: as §1
# [3] = system: Staphylococcus aureus; test: Antimicrobial activity against Staphylococcus aureus SA-1199B expressing wild type norA and co-expressing GrlA A116E mutant by microdilution method; type: organism-based; settings: in vivo
# In short: (§2)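 CLSI broth microdilution MIC of the compound alone. Strains: SA-K1902 (norA deleted), SA-K2378 (SA-K1902 carrying norA plus its promoter on multicopy plasmid pCU1), SA-1199B (norA overexpressing, GrlA A116E).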
# [4] = target: T1, Quinolone resistance protein NorA (Staphylococcus aureus); test: Inhibition of NorA in Staphylococcus aureus SA-1199B expressing GrlA A116E mutant assessed as minimal potentiating drug concentration causing 8 fold reduction in ciprofloxacin MIC by microdilution method based Checkerboard assay
# [5] = system: Staphylococcus aureus; test: Synergistic potentiation of ciprofloxacin-induced antimicrobial activity against wild type Staphylococcus aureus ATCC 25923 at 0.78 to 100 ug/ml by microdilution method based Checkerboard assay; type: functional, organism-based
# [6] = target: T1, Quinolone resistance protein NorA (Staphylococcus aureus); test: Inhibition of NorA in Staphylococcus aureus SA-1199B expressing GrlA A116E mutant assessed as synergistic potentiation of ciprofloxacin-induced antimicrobial activity at 0.78 to 100 ug/ml by microdilution method based Checkerboard assay
# [7] = target: T1, Quinolone resistance protein NorA (Staphylococcus aureus); test: Inhibition of NorA in Staphylococcus aureus SA-K2378 assessed as synergistic potentiation of ciprofloxacin-induced antimicrobial activity at 0.78 to 100 ug/ml by microdilution method based Checkerboard assay
# [8] = system: Staphylococcus aureus; test: Synergistic potentiation of ciprofloxacin-induced antimicrobial activity against norA deleted Staphylococcus aureus SA-K1902 at 0.78 to 100 ug/ml by microdilution method based Checkerboard assay; type: functional, organism-based
# [9] = Cytotoxicity in human HepG2 cells assessed as reduction in cell viability incubated for 24 hrs by ATP bioluminescence assay; type: cell-based
# In short: (§3)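 Cells were grown to confluence overnight in RPMI 1640 with 10% heat-inactivated fetal calf serum, penicillin and streptomycin. Monolayers were exposed for 24 h at 37 °C to scalar concentrations (0-250 µg/mL). Viability was read by ATP bioluminescence, each concentration in triplicate. CC50 is the concentration reducing cell number by 50% versus untreated controls.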
# [10] = Cytotoxicity in human THP1 cells assessed as reduction in cell viability incubated for 24 hrs by ATP bioluminescence assay; type: cell-based, THP-1; in short: as §3
# [11] = system: Staphylococcus aureus; test: Antimicrobial activity against Staphylococcus aureus ATCC 25923 by microdilution method; type: organism-based; settings: in vivo
# In short: (§4)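 Broth microdilution MIC per CLSI guidelines. ATCC 25923 is norA wild-type. SA-1199B overexpresses norA and carries an A116E GrlA substitution.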
# [12] = Selectivity index, ratio of CC50 for human HepG2 cells to inhibition of NorA in Staphylococcus aureus SA-1199B expressing GrlA A116E mutant assessed as minimal potentiating drug concentration causing 8 fold reduction in ciprofloxacin MIC by microdilution method based Checkerboard assay; type: toxicity; settings: read-out: Selectivity Index
# In short: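 CC50 cells (HepG2 for […], THP-1 for […]) were grown to confluence in RPMI 1640 with 10% FCS, penicillin and streptomycin. They were exposed 24 h at 37 °C to 0–250 µg/mL. Viability was read by ATP bioluminescence, triplicate. CC50 is the concentration reducing cell number 50% versus untreated.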
# [13] = system: Staphylococcus aureus; test: Antimicrobial activity against Staphylococcus aureus SA-1199B expressing wild type norA by microdilution method; type: organism-based; settings: in vivo; in short: as §4
# [14] = system: Staphylococcus aureus; test: Antimicrobial activity against NorA deficient Staphylococcus aureus SA-K1902 by microdilution method; type: organism-based; settings: in vivo; in short: as §2
# [15] = system: Staphylococcus aureus; test: Induction of membrane depolarization in Staphylococcus aureus SA-1199B expressing wild type norA at 1 ug/ml incubated for 30 mikns by DiOC2(3) fluorescent probe based cytofluorimetry; type: organism-based; settings: in the assay text read “overexpressing norA” for “expressing wild type norA”
# In short: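 SA-1199B was grown in MHB at 37 °C to OD600 0.6, washed, and diluted to 1×10^6 CFU/mL in filtered PBS. DiOC2(3) was added at 30 µM final, and compound at 1, 5 or 10 µg/mL for 30 min. CCCP 5 µM final served as positive control. Flow cytometry with 488 nm excitation gave a red/green ratio normalized to the DiOC2(3) blank, expressed as % depolarized versus drug-free control.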
# [16] = system: Staphylococcus aureus; test: Synergistic potentiation of EtBr-induced antimicrobial activity against mepA deficient Staphylococcus aureus SA-K2885 at 0.78 to 100 ug/ml by microdilution method based Checkerboard assay; type: organism-based; settings: in vivo
# In short: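 Checkerboard combination of EtBr with compound, using broth microdilution MICs. SA-K2886 (norA-deleted, pALC2073-mepA) and SA-K2885 (norA-deleted, empty pALC2073) were run with 0.05 µg/mL tetracycline in all experiments to induce the xyl/tetO promoter.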
# [17] = target: Cytochrome P450 3A4 (Homo sapiens, UniProt P08684); test: Inhibition of human recombinant CYP3A4 at 1 uM using beetle D-luciferin as substrate by CYP450-Glo assay; type: ADME; settings: recombinant enzyme
# In short: (§5)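 Luminescent P450-Glo assay in which recombinant human CYP3A4 or CYP2D6 converts a beetle D-luciferin derivative to D-luciferin. Compound was tested at 1 and 10 µM.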
# [18] = target: Cytochrome P450 2D6 (Homo sapiens, UniProt P10635); test: Inhibition of human recombinant CYP2D6 at 1 uM using beetle D-luciferin as substrate by CYP450-Glo assay; type: ADME; settings: recombinant enzyme; in short: as §5
# Chain of Cytochrome P450 2D6 (P10635 whole entry): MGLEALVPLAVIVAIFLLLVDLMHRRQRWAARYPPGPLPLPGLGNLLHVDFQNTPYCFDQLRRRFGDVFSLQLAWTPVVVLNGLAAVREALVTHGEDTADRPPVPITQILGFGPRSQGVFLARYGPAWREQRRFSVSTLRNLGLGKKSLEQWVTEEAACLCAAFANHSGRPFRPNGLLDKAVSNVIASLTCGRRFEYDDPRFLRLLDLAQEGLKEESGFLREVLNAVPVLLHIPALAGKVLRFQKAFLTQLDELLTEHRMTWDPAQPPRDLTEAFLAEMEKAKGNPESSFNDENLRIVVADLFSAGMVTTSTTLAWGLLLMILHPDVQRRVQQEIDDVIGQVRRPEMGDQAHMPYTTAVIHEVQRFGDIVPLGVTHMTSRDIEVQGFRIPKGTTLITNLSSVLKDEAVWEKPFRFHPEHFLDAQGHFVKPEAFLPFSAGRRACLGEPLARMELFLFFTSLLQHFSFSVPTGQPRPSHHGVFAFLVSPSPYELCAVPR
# Chain of Cytochrome P450 3A4 (P08684 whole entry): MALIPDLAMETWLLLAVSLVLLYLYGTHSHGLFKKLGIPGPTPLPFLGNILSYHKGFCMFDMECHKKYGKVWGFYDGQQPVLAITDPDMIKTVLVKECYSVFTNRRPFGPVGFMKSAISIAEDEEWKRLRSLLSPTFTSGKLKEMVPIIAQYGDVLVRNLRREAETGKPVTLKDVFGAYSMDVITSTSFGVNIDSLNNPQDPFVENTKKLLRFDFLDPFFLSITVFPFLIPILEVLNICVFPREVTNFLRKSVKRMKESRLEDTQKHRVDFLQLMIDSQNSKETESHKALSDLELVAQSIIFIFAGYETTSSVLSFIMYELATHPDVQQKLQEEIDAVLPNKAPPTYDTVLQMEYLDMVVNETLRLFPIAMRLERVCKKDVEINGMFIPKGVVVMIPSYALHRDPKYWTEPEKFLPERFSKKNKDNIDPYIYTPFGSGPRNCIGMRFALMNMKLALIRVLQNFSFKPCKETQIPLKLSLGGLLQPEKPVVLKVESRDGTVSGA
Compound,inhibition [1],IC50 [2],MIC [3],Activity [4],synergistic potentiation of ciprofloxacin activity [5],inhibition [6],inhibition [7],Activity [8],CC50 at 24 h [9],CC50 at 24 h [10],MIC [11],selectivity ratio [12],MIC [13],MIC [14],Activity [15],Activity [16],inhibition (INH) [17],inhibition (INH) [18]
CCCOc1ccc(-c2cc(OCCN3CCCCC3)c3cc(OC)ccc3n2)cc1,97.6%,4200 nM,238 µM,0.78 µg/mL,Active,Active,Active,inactive,42 µg/mL,> 100 µg/mL,50 µg/mL,50,> 100 µg/mL,25 µg/mL,< 10%,Non-Toxic,Not Active,Not Active
CCCOc1ccc(-c2cc(OCCN3CCc4cc(OC)c(OC)cc4C3)c3cc(OC)c(OC)cc3n2)cc1,94.1%,1100 nM,> 179 µM,0.78 µg/mL,Active,Active,Active,inactive,74 µg/mL,37 µg/mL,> 100 µg/mL,95,> 100 µg/mL,100 µg/mL,< 20%,Non-Toxic,Not Active,Not Active
